The RNAGym collection of RNA variant scans (doi:10.1126/science.aae0568)
Fewer inactive variants are shown than the library holds.

B1: tRNA (parent)
chain: GUUCCGUUGGCGUAAUGGUAACGCGUCUCCCUCCUAAGGAGAAGACUGCGGGUUCGAGUCCCGUACGGAACG

Variants of: B1
Experiment: yeast fitness relative to wild type (ratio to wild type); higher = fitter; tRNA-Arg(CCU), competitive growth, 37 C, YPD
In short: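 Gene amplicons from the start population and from each of six end populations were read by 100-nucleotide paired-end sequencing. Those end populations came from pooled Saccharomyces cerevisiae strains carrying tRNA-Arg(CCU) gene variants at the native locus, competed in YPD at 37°C for 24 hours. Fitness relative to wild type was worked out from changes in genotype frequencies. Genotypes needed ≥ 100 starting reads, and estimates < 0.5 were set to 0.5.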

Question: For C34U A37U G58C C62A, which yeast fitness is on record?
Answer: 0.736

Question: For A36U C49G G50C, which yeast fitness is on record?
Answer: ≤ 0.5

Question: With C34U A40C C62U as the variant, how does the yeast fitness read?
Answer: 0.507

Question: With A36U A57C C62U as the variant, how does the yeast fitness read?
Answer: 0.627

Question: Which yeast fitness does the source give for U35G A40C C62G C66G here?
Answer: 0.539

Question: For A36C A37U G50C C66U, which yeast fitness is on record?
Answer: 0.56

Question: With A36G A43U U47G U53G as the variant, how does the yeast fitness read?
Answer: ≤ 0.5

Question: Which yeast fitness does the source give for U35C G58A C60U here?
Answer: ≤ 0.5

Question: Which yeast fitness does the source give for C34U U54C C61A here?
Answer: ≤ 0.5

Question: With A36C C46G G51A as the variant, how does the yeast fitness read?
Answer: ≤ 0.5

Question: Which yeast fitness does the source give for U35G A70C here?
Answer: 0.711

Question: Which yeast fitness does the source give for A36U A37U here?
Answer: 0.587

Question: With A36U C61G A65C as the variant, how does the yeast fitness read?
Answer: ≤ 0.5

Question: With A36G G48A G51C as the variant, how does the yeast fitness read?
Answer: ≤ 0.5

Question: Which yeast fitness does the source give for A36C A45C U54A A57C here?
Answer: 0.538

Question: For U35G C61U, which yeast fitness is on record?
Answer: 0.792

Question: Which yeast fitness does the source give for U35A A43G here?
Answer: 0.624

Question: For U35C A43U U47A, which yeast fitness is on record?
Answer: ≤ 0.5

Question: With U35G A40C as the variant, how does the yeast fitness read?
Answer: 0.682

Question: For A36G G38C G63A, which yeast fitness is on record?
Answer: ≤ 0.5

Question: Which yeast fitness does the source give for A36U A42C C61G here?
Answer: ≤ 0.5

Question: For A36G U47C, which yeast fitness is on record?
Answer: 0.989

Question: Which yeast fitness does the source give for A36C A37G here?
Answer: 0.611

Question: Which yeast fitness does the source give for A36C A37U here?
Answer: ≤ 0.5

Question: With A36G A37U U64C A65G as the variant, how does the yeast fitness read?
Answer: ≤ 0.5

Question: For A36G C60A, which yeast fitness is on record?
Answer: 0.575

Question: For U35A A37U G52A U59C C66A G67A, which yeast fitness is on record?
Answer: ≤ 0.5

Question: Which yeast fitness does the source give for U35C A36G here?
Answer: 0.931

Question: For A36C A69U, which yeast fitness is on record?
Answer: 0.63

Question: With U35C G52C G67C as the variant, how does the yeast fitness read?
Answer: 0.533

Question: Which yeast fitness does the source give for U35G U59A here?
Answer: 0.646

Question: Which yeast fitness does the source give for C34U A42C G56C here?
Answer: ≤ 0.5

Question: With U35G C46U A65C G67C as the variant, how does the yeast fitness read?
Answer: ≤ 0.5

Question: Which yeast fitness does the source give for C34U G50A U59C C62A U64A here?
Answer: ≤ 0.5

Question: For A36G G68C, which yeast fitness is on record?
Answer: 0.779

Question: With U35C A40C as the variant, how does the yeast fitness read?
Answer: 0.795

Question: With U35C A40G as the variant, how does the yeast fitness read?
Answer: 0.711

Question: For U35A G38A C61G, which yeast fitness is on record?
Answer: ≤ 0.5

Question: For U35C A45U C49A, which yeast fitness is on record?
Answer: 0.594

Question: For C34U C49G G52C C55U C62G, which yeast fitness is on record?
Answer: 0.75

Question: With U35A C66G as the variant, how does the yeast fitness read?
Answer: 0.599

Question: For U35C G63A, which yeast fitness is on record?
Answer: 0.614

Question: For A36U A40U, which yeast fitness is on record?
Answer: 0.591

Question: For A36U A40C, which yeast fitness is on record?
Answer: 0.54

Question: For C34U G38A G56A, which yeast fitness is on record?
Answer: 0.611

Question: For A36C A40C, which yeast fitness is on record?
Answer: 0.572

Question: Which yeast fitness does the source give for U35C G39A here?
Answer: 0.886

Question: With C34U A42U C66U as the variant, how does the yeast fitness read?
Answer: ≤ 0.5

Question: With C34U A69U as the variant, how does the yeast fitness read?
Answer: 0.667

Question: With A36G G44A as the variant, how does the yeast fitness read?
Answer: 0.978

Question: With C34U U35C A40C as the variant, how does the yeast fitness read?
Answer: ≤ 0.5

Question: Which yeast fitness does the source give for A36C G68A here?
Answer: 0.56

Question: For A36C G41A U53C A65U, which yeast fitness is on record?
Answer: ≤ 0.5

Question: For C34U G52C C55U G58A, which yeast fitness is on record?
Answer: ≤ 0.5

Question: For A36U A37U C55U, which yeast fitness is on record?
Answer: 0.634

Question: Which yeast fitness does the source give for A36G A42C C49A here?
Answer: 0.548

Question: For U35G U64C A65U, which yeast fitness is on record?
Answer: ≤ 0.5

Question: Which yeast fitness does the source give for A36C C66U here?
Answer: 0.575

Question: Which yeast fitness does the source give for U35C A42U here?
Answer: 0.819

Question: For U35C A42C, which yeast fitness is on record?
Answer: 0.819

Question: Which yeast fitness does the source give for U35C C55U C62A here?
Answer: 0.527

Question: Which yeast fitness does the source give for C34U C66A here?
Answer: ≤ 0.5

Question: For U35A A43C C49A, which yeast fitness is on record?
Answer: 0.566

Question: Which yeast fitness does the source give for A36C A57U C60A here?
Answer: ≤ 0.5

Question: Which yeast fitness does the source give for C34U C49U A69U here?
Answer: 0.607

Question: For C34U C61G A65C C66G, which yeast fitness is on record?
Answer: ≤ 0.5

Question: For C34U G44A A65G, which yeast fitness is on record?
Answer: ≤ 0.5

Question: Which yeast fitness does the source give for A36U A43C U53C here?
Answer: ≤ 0.5

Question: For A36G U54A, which yeast fitness is on record?
Answer: 0.691

Question: For U35A U59C C62U C66U, which yeast fitness is on record?
Answer: 0.645

Question: With U35C A45G as the variant, how does the yeast fitness read?
Answer: 0.773

Question: For A36G A43C, which yeast fitness is on record?
Answer: 0.819

Question: Which yeast fitness does the source give for A36G U53A here?
Answer: 0.754

Question: Which yeast fitness does the source give for A36G A42U U53C G58C here?
Answer: 0.569

Question: For U35A C49U, which yeast fitness is on record?
Answer: 0.761

Question: For A36C G44U, which yeast fitness is on record?
Answer: ≤ 0.5

Question: Which yeast fitness does the source give for C34U U35C here?
Answer: 0.607

Question: With A36C G56C A57C as the variant, how does the yeast fitness read?
Answer: 0.593

Question: With U35A A42C as the variant, how does the yeast fitness read?
Answer: 0.643

Question: With C34U C60U as the variant, how does the yeast fitness read?
Answer: 0.563

Question: For U35C U53A, which yeast fitness is on record?
Answer: 0.56

Question: For U35C G50A, which yeast fitness is on record?
Answer: 0.927

Question: With U35C G50C as the variant, how does the yeast fitness read?
Answer: 0.703

Question: For C34U C49U C55U G67A, which yeast fitness is on record?
Answer: ≤ 0.5
